Assay results collected from several papers.
Protocols differ between the studies behind these lines.
Target: LIM domain kinase 1 (LIMK1, Homo sapiens, UniProt P53667)

| SMILES | observed | action | method | tested at | measurement | result |
| --- | --- | --- | --- | --- | --- | --- |
| CSc1cccnc1N1CCN(Cc2nc3ccccc3[nH]2)CC1 | cell-free assay | – | competition with immobilised ligand | 1 µM | remaining binding | 100% |
| CCN(CC)CCNC(=O)c1c(C)[nH]c(/C=C2\C(=O)Nc3ccc(F)cc32)c1C | enzyme activity | inhibitor | – | 10 µM | inhibition | 39% |
| CN1CCN(c2cnc3c(C4CCN(C(=O)c5ccc(OC(F)(F)F)cc5N)CC4)ncnc3c2)CC1 | cell-free assay | – | competition with immobilised ligand | 1 µM | remaining binding | 100% |
| O=C(Nc1cnn(-c2csc(C(=O)NC3COC3)c2)c1)Nc1c(F)cccc1Cl | enzyme activity | inhibitor | – | 5 µM | remaining activity | 104% |
| Nc1ncnc2occ(-c3ccc(NC(=O)Nc4cc(C(F)(F)F)ccc4F)cc3)c12 | cell-free assay | inhibitor | – | 20 µM | remaining signal | 7.6% |
| CNC(=O)c1cc(Oc2ccc(NC(=O)Nc3ccc(Cl)c(C(F)(F)F)c3)cc2)ccn1 | enzyme activity | inhibitor | – | 0.3 µM | inhibition | 29% |
| CCOC(=O)c1cc2cc(-c3cc(C(=O)NCc4ccc(C(=O)O)cc4)nn3C)ccc2[nH]1 | cell-free assay | – | competition with immobilised ligand | 0.1 µM | remaining binding | 100% |
| O=C1NC(=O)c2cc(Nc3ccc(F)cc3)c(Nc3ccc(F)cc3)cc21 | cell-free assay | – | – | 0.5 µM | remaining signal | 95.9% |
| CC(C)(C)c1nc(-c2cccc(NS(=O)(=O)c3c(F)cccc3F)c2F)c(-c2ccnc(N)n2)s1 | enzyme activity | inhibitor | radiometric | 1 µM | remaining activity | 98% |
| CNC(=O)c1ccc(Nc2ncc(C(F)(F)F)c(NCc3nccnc3N(C)S(C)(=O)=O)n2)cc1 | cell-free assay | – | competition with immobilised ligand | 0.1 µM | remaining binding | 100% |
| O=C(Nc1cnn(-c2csc(C(=O)NC3COC3)c2)c1)Nc1ccccc1Cl | enzyme activity | inhibitor | – | 5 µM | remaining activity | 96.2% |
| O=C1Nc2ccc(Cl)cc2C1=Cc1cc(Cl)c(O)c(Cl)c1 | cell-free assay | – | – | 0.5 µM | remaining signal | 83.7% |
| Cn1cnc(Br)c1C1=CN(c2ncnc3[nH]cnc23)CCS1 | enzyme activity | inhibitor | radiometric | 50 nM | inhibition | 15.2% |
| CC(=O)c1c(NS(C)(=O)=O)c2cc(-c3ccc(Cl)cc3)c(-c3ccc(Cl)cc3Cl)nc2n(C)c1=O | cell-free assay | – | competition with immobilised ligand | 1 µM | remaining binding | 88% |
| Nc1nc(Nc2ccc(S(N)(=O)=O)cc2)nn1C(=O)c1c(F)cccc1F | cell-free assay | – | – | 0.5 µM | remaining signal | 16.6% |
| CCN(CC)c1ccc(C2=NNC(=O)CC2C)cc1[N+](=O)[O-] (centres unmarked) | enzyme activity | inhibitor | – | 10 µM | remaining activity | 93% |
| COc1cc(Nc2c(C#N)cnc3cc(OCCCN4CCN(C)CC4)c(OC)cc23)c(Cl)cc1Cl | cell-free assay | – | – | 0.5 µM | remaining signal | 96.4% |
| Cn1nc(C(F)(F)F)cc1-c1cnc(N2CCc3cc(S(=O)(=O)Nc4c(F)cc(Cl)cc4F)cc(N4CCCC4=O)c32)nc1 | cell-free assay | – | competition with immobilised ligand | 1 µM | remaining binding | 100% |
| Cc1ccc(C(=O)Nc2ccc(CN3CCN(C)CC3)c(C(F)(F)F)c2)cc1C#Cc1cnc2cccnn12 | enzyme activity | inhibitor | – | 23.5 nM | remaining activity | 99% |
| COc1cc(Cl)c(C(=O)N[C@@H](CN[C@H]2CC[C@@H](N)CC2)Cc2ccc(C#N)cc2)cc1-c1ccc(CN[C@H](C)c2ccc(C)cc2)o1 | enzyme activity | inhibitor | – | 1 µM | remaining activity | 100% |
